UBC13 inh = UBC13 polyubiquitin chain formation inhibitors, primary screen, biochemical, TR-FRET, uHTS | Ubiquitin-conjugating enzyme E2 N (Homo sapiens), P61088 | inhibition, % at 20 µM | 330,000 tested, 0.47% active | AID 485273, 2010; in the data active = inhibition above about 45%, passing the limit was not always enough
Target sequence (P61088 whole entry, looked up): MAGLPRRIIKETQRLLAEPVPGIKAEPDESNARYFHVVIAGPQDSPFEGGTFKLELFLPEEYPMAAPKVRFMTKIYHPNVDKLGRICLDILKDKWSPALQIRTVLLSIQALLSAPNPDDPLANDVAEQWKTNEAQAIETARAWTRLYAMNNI
PREPL inh = PREPL enzyme inhibitors, primary screen, biochemical, fluorescence polarization. 320,000 tested, 0.68% active. Prolyl endopeptidase-like (Homo sapiens), Q4J6C6. recombinant PREPL, fluorescence polarization activity-based probe. inhibition, % at 5.96 µM; in the data active = inhibition above about 43%
RBBP9 inhibitor = human RBBP9 inhibitors, primary screen, biochemical, fluorescence polarization, FP-Rh probe, HTS. 220,000 tested, 0.2% active. inhibition, % at 7.94 µM. recombinant RBBP9. Serine hydrolase RBBP9 (Homo sapiens), O75884;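 active = inhibition above the campaign mean of all tested compounds plus 3 SD, cut at about 14% in these data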
Target sequence (O75884 whole entry, looked up): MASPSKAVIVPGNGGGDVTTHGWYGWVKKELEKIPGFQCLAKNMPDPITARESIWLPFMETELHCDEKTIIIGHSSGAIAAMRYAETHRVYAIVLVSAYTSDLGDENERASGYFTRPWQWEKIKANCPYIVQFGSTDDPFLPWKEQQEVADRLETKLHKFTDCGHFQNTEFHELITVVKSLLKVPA
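Measured by – fluorescence polarization · Test system – RBBP9 protein · Input – 2.5 µM RBBP9 dispensing solution, before mixing · Measure – percent inhibition from mP, scaled between DMSO and no-protein wells · Benchmarks – DMSO-treated enzyme wells and wells lacking RBBP9 · Times – preincubation 30 min plus labeling 45 min at 25 °C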
Rin1-Abl PPI inh = inhibitors of Rin1-Abl protein binding, primary screen, biochemical, TR-FRET; inhibition, % at 7.35 µM; 360,000 tested, 0.4% active; in the data active = inhibition above about 5%, passing the limit was not always enough
ALR H2O2 inh = inhibitors of human ALR sulfhydryl oxidase, primary screen, biochemical, H2O2 detection, HRP-luminol luminescence, single point | FAD-linked sulfhydryl oxidase ALR (Homo sapiens), P55789 | purified ALR, DTT oxidation | inhibition, % (no concentration beside the values) | 290,000 tested, 3.8% active | AID 485317, 2010;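 active = mean replicate inhibition above about 79%, with every replicate also reaching it, limit read from the data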
SUMO HTRF inh = inhibitors of in vitro SUMOylation cascade, primary screen, biochemical, HTRF, uHTS; 290,000 tested, 0.36% active; SUMO-conjugating enzyme UBC9 (Homo sapiens), P63279; AID 2006, 2009; inhibition, % at 35 µM; HTRF SUMOylation assay, SAE1/SAE2 + UBC9; in the data active = inhibition above about 50%, passing the limit was not always enough
Target sequence (P63279 whole entry, looked up): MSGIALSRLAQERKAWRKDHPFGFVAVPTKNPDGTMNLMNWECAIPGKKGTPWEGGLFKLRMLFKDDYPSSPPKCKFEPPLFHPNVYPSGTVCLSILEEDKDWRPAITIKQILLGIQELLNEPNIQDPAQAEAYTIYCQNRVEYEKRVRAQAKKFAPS
Numbers stand for hits; i = inactive; ? = inconclusive; nt = no result shown. Sampled rows, rich in hits. Any-hit rate of the full collection: about 4.3%.

SMILES | UBC13 inh | PREPL inh | RBBP9 inhibitor | Rin1-Abl PPI inh | ALR H2O2 inh | SUMO HTRF inh
O=C(COC(=O)c1ccco1)Nc1cccc(S(=O)(=O)N2CCOCC2)c1 | nt | nt | nt | i | nt | nt
O=S(=O)(c1ccccc1)c1cc(O)ccc1O | i | i | i | i | 98 | i
COc1ccc(CCNC(=O)CSc2nnc(-c3ccccc3)c3ccccc23)cc1OC | i | i | i | i | 96 | i
Oc1ccc(-c2cnc3ccccc3n2)cc1 | i | i | nt | i | 98 | nt
CCOc1ccc(S(=O)(=O)Nc2cc(SCC(=O)O)c(O)c3ccccc23)cc1 | nt | nt | nt | i | i | 75
Cc1ccc(NC(=O)CSc2nc3ccccc3c(=O)n2CCCC(=O)NCCCN2CCOCC2)cc1 | i | i | i | i | i | i
COc1ncnc2c1sc1nc(-c3ccccc3)c3c(c12)CCCC3 | i | i | i | i | i | i
COc1ccc(-c2nnc(SCC(=O)NCC3CCCO3)o2)cc1 (stereo unspecified) | i | i | nt | i | i | i
O=C(CSC1CC(=O)N(CCc2ccccc2)C1=O)Nc1ccc(Br)cc1 (stereo unspecified) | i | i | i | i | i | i
Nc1nonc1-n1nnc(C(=O)N/N=C/c2ccc(O)cc2)c1CN1CCCCCC1 | i | i | nt | i | i | nt
Cc1nc2ccccc2nc1N/N=C/c1ccc(O)cc1 | i | i | i | i | 85 | i
Nc1ccc2nc(CCCO)[nH]c2c1 | i | i | i | i | 99.1 | i
Cc1cc(C)cc(-n2c(C)cc(C=C(C#N)C#N)c2C)c1 | i | i | i | i | i | i
CN(C)NC(=S)NC(=O)C12CC3CC(CC(C3)C1)C2 | i | i | i | i | 92.1 | i
COc1ccc(/C=N/Nc2snc(SC)c2C#N)cc1OC | i | i | i | i | i | i
NC(=O)C1CCN(c2ccc(S(=O)(=O)N3CCC(Cc4ccccc4)CC3)cn2)CC1 | i | i | i | i | nt | i
CCn1c(=O)cc(OCC(=O)N2CCCC2)c2ccccc21 | i | i | i | 9.0 | i | i
CC(=O)Nc1ccc(N2C(=O)CSC2c2ccc([N+](=O)[O-])cc2)cc1 (stereo unspecified) | i | i | nt | i | ? | i
CC1CCN(Cc2c(C(=O)N/N=C/c3ccccc3O)nnn2-c2nonc2N)CC1 | i | i | nt | i | nt | 54
COc1cccc(C(=O)O/N=C(\N)CS(=O)(=O)c2ccccc2)c1 | i | i | nt | i | i | i
CCOC(=O)CN1C(=O)/C(=C/c2c(F)cccc2Cl)Oc2ccccc21 | i | i | nt | i | i | i
Cc1nc2nc(SCC(=O)NCCCN3CCCCC3)nn2c(C)c1Cc1ccccc1 | i | i | nt | i | i | i
Cc1[nH]c2ccccc2c1C(c1ccccn1)N1CCC(C(N)=O)CC1 (stereo unspecified) | i | i | i | i | 98 | i
COCCOC(=O)c1c(N)n(CCCN2CCOCC2)c2nc3ccccc3nc12 | i | i | i | i | nt | i
Cc1ccc(C(=O)O/N=C(\N)c2ccccn2)c(Cl)c1 | i | i | nt | i | 91 | i
SMILES | UBC13 inh | PREPL inh | RBBP9 inhibitor | Rin1-Abl PPI inh | ALR H2O2 inh | SUMO HTRF inh
COc1ccc(/C=N/NC(=O)c2ccc(CSc3nc(C)cc(C)n3)cc2)cc1O | i | i | i | i | 77 | i
CCN1CCn2c3c(c4cc(Cl)ccc42)CCCC31 (stereo unspecified) | i | i | i | i | i | i
Cc1cccnc1C(NC(=O)C1CCN(Cc2ccc(Oc3ccccc3)cc2)CC1)c1ccccc1 (stereo unspecified) | nt | nt | nt | i | nt | nt
Cc1cc2c(=O)[nH]c(N)nc2[nH]1 | nt | nt | nt | i | nt | nt
CSc1ncc(-c2ccc(Cl)cc2)[nH]1 | i | i | i | i | 98 | i
CCC(Sc1nc2ccc(N)cc2s1)C(=O)Nc1nccs1 (stereo unspecified) | i | i | i | i | 99 | i
Oc1ccc(C[C@H]2CNC(=S)N2C[C@H]2CCCN2C[C@H](Cc2ccccc2)N2C[C@H](Cc3ccc(O)cc3)N(CC3CCCCCC3)C2=S)cc1 | nt | nt | nt | i | nt | nt
Cc1cc(C)nc(SCc2csc(N)n2)n1 | i | i | i | i | nt | i
COc1ccc(/C=N/NC(=O)CCc2n[nH]c(=O)[nH]c2=O)cc1O | i | i | i | i | 99 | i
CCCS(=O)(=O)N1CCCC(C(=O)NCCCN(C)c2ccccc2)C1 (stereo unspecified) | i | i | i | i | 82 | i
CN(C)c1ccc(Nc2nc(N)c3ccccc3n2)cc1 | i | i | nt | i | 99 | i
Fc1ccc2[nH]c3c(N4CCc5ccccc5C4)ncnc3c2c1 | i | i | i | i | i | i
O=S(=O)(Nc1ccc(N2CCCCC2)cc1)c1ccc(F)cc1 | i | i | i | i | 98 | i
C[C@@H]1CN([C@@H](C)CO)C(=O)CCCn2nncc2CO[C@@H]1CN(C)C(=O)Nc1ccccc1C(F)(F)F | nt | nt | nt | i | nt | nt
Cn1ccnc1/C(=N\NC(=O)c1ccc(O)cc1)c1cccc([N+](=O)[O-])c1 | i | i | i | i | i | i
CC(C)CN(C(=O)COC(=O)CN1C(=O)c2ccccc2C1=O)c1c(N)n(Cc2ccccc2)c(=O)[nH]c1=O | i | i | nt | i | nt | nt
Cc1cccc(OCCCC(=O)NNC(=O)c2ccncc2)c1 | i | nt | nt | i | nt | nt
Cc1ccc(S(=O)(=O)Nc2ccccc2C(=O)Nc2nc(-c3ccc(F)cc3)cs2)cc1 | i | i | i | i | nt | i
Cc1[nH]c2ccccc2c1C(c1ccncc1)N1CCC(C)CC1 (stereo unspecified) | i | i | i | i | 97 | i
O=C(OCCCOC(=O)c1ccc(Br)o1)c1ccc(Br)o1 | i | i | nt | i | i | nt
CCOC(=O)c1c(C)n(C)c2ccc(OC(=O)c3ccc([N+](=O)[O-])cc3)cc12 | i | i | i | i | i | i
Cc1cc(C)nc(NS(=O)(=O)c2ccc(NC(=O)Cc3ccccc3F)cc2)n1 | i | i | nt | i | 99.0 | i
CN(C)c1ccc(/C=C2\N=C(C(C)(C)C)OC2=O)cc1 | i | i | nt | i | i | i
CCOc1cc(/C=N/NC(=O)CCn2nc(C)cc2C)ccc1O | i | i | i | i | 99 | i
Cn1c(=O)c2c(nc(SCC(=O)c3ccccc3F)n2C)n(C)c1=O | i | i | i | nt | i | i
c1ccc2c(c1)CC(N1CCCCC1)c1ccccc1N2 (stereo unspecified) | i | i | i | i | 85 | i
CC1C(=O)N2CCCc3cc(NC(=O)C(=O)NCc4cccnc4)cc1c32 (stereo unspecified) | i | i | nt | i | i | nt
N#Cc1c(N)sc(=S)c2c1CCN(Cc1ccccc1)C2 | i | 74 | nt | nt | nt | 67

Screening data as filed in PubChem BioAssay.
